The values that follow come from ChEMBL document CHEMBL3352661, “Cryptochinones from Cryptocarya chinensis act as farnesoid X receptor agonists” (Bioorg Med Chem Lett, 2014).

The structures appear in SMILES notation. Calls of active or inactive are those of the source. The rule behind the calls is not given here.

Data set [1] addresses T1, Bile acid receptor (Homo sapiens) (UniProt Q96RI1).
T1 sequence (whole entry): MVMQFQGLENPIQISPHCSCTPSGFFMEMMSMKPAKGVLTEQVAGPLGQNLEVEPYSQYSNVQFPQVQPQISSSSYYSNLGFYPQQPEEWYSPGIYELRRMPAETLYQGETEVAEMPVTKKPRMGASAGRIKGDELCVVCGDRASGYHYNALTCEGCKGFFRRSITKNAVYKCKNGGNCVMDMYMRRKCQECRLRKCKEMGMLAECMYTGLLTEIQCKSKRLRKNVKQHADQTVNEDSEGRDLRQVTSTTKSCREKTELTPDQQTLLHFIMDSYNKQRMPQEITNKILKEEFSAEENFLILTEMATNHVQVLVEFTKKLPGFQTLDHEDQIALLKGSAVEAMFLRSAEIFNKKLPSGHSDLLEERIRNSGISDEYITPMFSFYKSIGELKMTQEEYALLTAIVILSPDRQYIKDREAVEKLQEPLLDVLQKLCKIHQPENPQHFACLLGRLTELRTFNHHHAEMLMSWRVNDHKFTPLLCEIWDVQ
The experiment in a line: Agonist activity at […] (unknown origin) expressed in human HepG2 cells co-expressing rat CYP7A1 gene promoter assessed as transrepression of CYP7A1 promoter driven luciferase activity at 1 uM relative to untreated control. It counts as cell-based. A digest of the protocol: (§1)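 Transient transfection of HepG2 cells (1 × 10^5/well; phenol red-free DMEM, 10% charcoal-stripped FBS, pen/strep) with pCMV-FXR (2 µg), rat CYP7A1 promoter reporter prCYP7A1-luc (6 µg) and pCMV-β-gal (1 µg). After 48 h exposure to 100 nM–10 µM, lysate luciferase was normalized to β-gal and expressed relative to DMSO (=1). 10 µM CDCA reference; at least three determinations.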

For data set [2], the target named is T1, Bile acid receptor (Homo sapiens). The data set can be described thus: Agonist activity at […] (unknown origin) expressed in human HepG2 cells co-expressing human PLTP gene promoter assessed as transactivation of PLTP promoter driven luciferase activity relative to untreated control. Format: cell-based.
Data set [3] shares this target. The experiment in a line: Agonist activity at […] (unknown origin) expressed in human HepG2 cells co-expressing rat CYP7A1 gene promoter assessed as transrepression of CYP7A1 promoter driven luciferase activity at 10 uM relative to untreated control. Format: cell-based. The essentials: as §1
The target is the same in data set [4]. The data set can be described thus: Agonist activity at […] (unknown origin) expressed in human HepG2 cells co-expressing rat CYP7A1 gene promoter assessed as transrepression of CYP7A1 promoter driven luciferase activity at 100 nM relative to untreated control. Format: cell-based. A digest of the protocol:
as §1

For the next data set, the system named is HepG2. The data set can be described thus: Toxicity against human HepG2 cells assessed as effect on cell growth at 100 nM to 1 uM. Format: cell-based. Particulars: hepg2, 0.1 µM.
The target in data set [5] is T1, Bile acid receptor (Homo sapiens). The data set can be described thus: Agonist activity at […] (unknown origin) expressed in human HepG2 cells co-expressing human PLTP gene promoter assessed as transactivation of PLTP promoter driven luciferase activity at 100 nM relative to untreated control. Format: cell-based. A digest of the protocol:
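HepG2 cells (1 × 10^5 cells/well, phenol red-free DMEM, 10% charcoal-stripped FBS, pen/strep) transfected the next day with wild-type FXR plasmid pCMV-FXR (2 µg), pPLTP-Luc reporter (6 µg) and pCMV-β-gal (1 µg). Dosed 48 h at 100 nM–10 µM. Luciferase normalized to β-gal, expressed relative to DMSO (=1), 10 µM CDCA reference; mean ± SD of ≥3 determinations.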

For data set [6] the target is unchanged. The experiment in a line: Agonist activity at […] (unknown origin) expressed in human HepG2 cells co-expressing rat CYP7A1 gene promoter assessed as transrepression of CYP7A1 promoter driven luciferase activity relative to untreated control. Format: cell-based. A digest of the protocol:
as §1

The target is the same in data set [7]. The data set can be described thus: Agonist activity at GAL4 DNA binding domain tagged FXR ligand binding domain (unknown origin) expressed in human HepG2 cells assessed as receptor transactivation measured by relative luciferase activity at 100 nM by luciferase reporter gene based mammalian one-hybrid assay relative to untreated control. It counts as cell-based. A digest of the protocol:
(§2)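 HepG2 cells seeded at 1 × 10^5 cells/well in phenol red-free DMEM with 10% charcoal-stripped FBS and penicillin/streptomycin. Next day transfected with pGAL4-FXR LBD (2 µg), pG5-luc (6 µg) and pCMV-β-gal normalizer (1 µg). Treated 48 h at 100 nM–10 µM, DMSO vehicle, 10 µM CDCA reference. Luciferase/β-gal ratio expressed relative to DMSO (=1); at least triplicate.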

For data set [8], the target named is T2, Peroxisome proliferator-activated receptor gamma (Homo sapiens) (UniProt P37231).
T2 sequence (whole entry): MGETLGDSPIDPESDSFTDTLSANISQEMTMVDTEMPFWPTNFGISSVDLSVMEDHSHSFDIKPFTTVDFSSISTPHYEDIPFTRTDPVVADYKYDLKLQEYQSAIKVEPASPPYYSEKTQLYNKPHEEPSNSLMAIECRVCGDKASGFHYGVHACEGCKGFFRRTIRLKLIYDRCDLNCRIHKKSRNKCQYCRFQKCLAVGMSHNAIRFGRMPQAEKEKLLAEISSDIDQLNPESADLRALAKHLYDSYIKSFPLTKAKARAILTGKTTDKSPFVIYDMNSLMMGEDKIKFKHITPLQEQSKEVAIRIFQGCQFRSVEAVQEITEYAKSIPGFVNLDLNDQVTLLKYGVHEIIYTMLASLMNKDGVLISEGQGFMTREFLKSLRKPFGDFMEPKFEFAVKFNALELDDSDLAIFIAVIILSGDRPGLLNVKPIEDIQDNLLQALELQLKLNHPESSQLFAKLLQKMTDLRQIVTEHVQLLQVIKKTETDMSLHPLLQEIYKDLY
The data set can be described thus: Agonist activity at PPARgamma (unknown origin) by receptor transactivation assay.

Data set [9] concerns the target T1, Bile acid receptor (Homo sapiens). The experiment in a line: Agonist activity at […] (unknown origin) expressed in human HepG2 cells co-expressing human SHP gene promoter assessed as transactivation of SHP promoter driven luciferase activity at 100 nM relative to untreated control. It counts as cell-based.
Data set [10] has the same target. The experiment in a line: Agonist activity at […] (unknown origin) expressed in human HepG2 cells co-expressing human SHP gene promoter assessed as transactivation of SHP promoter driven luciferase activity at 1 uM relative to untreated control. It counts as cell-based.
Data set [11] has the same target. The experiment in a line: Agonist activity at GAL4 DNA binding domain tagged FXR ligand binding domain (unknown origin) expressed in human HepG2 cells assessed as receptor transactivation measured by relative luciferase activity at 1 uM by luciferase reporter gene based mammalian one-hybrid assay relative to untreated control. It counts as cell-based. The essentials:
as §2
In general terms: In a reporter assay the amount or activity of a reporter protein is the signal.

For data set [12] the target is unchanged. The experiment in a line: Agonist activity at […] (unknown origin) expressed in human HepG2 cells co-expressing human SHP gene promoter assessed as transactivation of SHP promoter driven luciferase activity at 100 nM to 10 uM relative to untreated control. It counts as cell-based.

In the case of `CO[C@H]1CC2=C(C(=O)C[C@@H](c3ccccc3)O2)[C@H]2CC(=O)O[C@@H]12` [7-O-METHYLCRYPTOCHINONE A], the outcome in [1], in data set [4], in data set [5], in data set [7] and in data set [8] was inactive. For the same compound, the Activity entry was “Dose-dependent effect” in data set [2], “Non-toxic” in the data set on HepG2 and “Dose-dependent effect” in data set [6]. Moreover, in data set [3], the inhibition (commonly the share of the control response that was lost under treatment) worked out at 60%. Further, the result in data set [9] was Active. In addition, the fold change (FC) in data set [10] came to 3; in data set [11] it was 1.5.

Consider `CO[C@H]1CC2=C(C(=O)C[C@@H](c3ccccc3)O2)[C@@H]2CC(=O)O[C@H]12` [7-O-METHYLCRYPTOCHINONE B], for which the result in data set [1], in data set [4], in [5], in [7] and in [8] was inactive. The values for the Activity result (in data set [2]; with HepG2; in data set [6]) were “Dose-dependent effect”, “Non-toxic” and “Dose-dependent effect”, respectively. The inhibition in data set [3] is 60%. Further, the result in [9] was Active. The fold change (FC) was determined as 3 in data set [10] and 1.5 in [11].

With `O=C1C[C@@H]2C3=C(C[C@H](O)[C@@H]2O1)O[C@H](c1ccccc1)CC3=O` [CRYPTOCHINONE A], the result in data set [1] and in [12] was Active. Further, the Activity entry in [2] was “Dose-dependent effect”; with HepG2, “Non-toxic”; in data set [6], “Dose-dependent effect”. Moreover, the inhibition in data set [3] stood at 60%. In addition, the outcome in data set [4], in [5], in data set [7] and in data set [8] was inactive. In data set [11], the fold change (FC) came to 1.5.

As for `O=C1C[C@H]2C3=C(C[C@H](O)[C@H]2O1)O[C@H](c1ccccc1)CC3=O` [CRYPTOCHINONE B], the outcome in [1] and in data set [12] was Active. Further, the Activity result is “Dose-dependent effect” in data set [2], “Non-toxic” in the data set on HepG2 and “Dose-dependent effect” in [6]. Moreover, in data set [3], the inhibition is 60%. In addition, the result in data set [4], in data set [5], in data set [7] and in data set [8] was inactive. In addition, the fold change (FC) in data set [11] was 1.5.
